# In ChEMBL document CHEMBL5143722, “Antimicrobial Peptides against Multidrug-Resistant Pseudomonas aeruginosa Biofilm from Cystic Fibrosis Patients” (J Med Chem, 2022):
# Active and inactive are the calls of the source. The rule behind the calls is not given here.
# What was measured:
# Pseudomonas aeruginosa [1] = experiment: Antibiofilm activity against Pseudomonas aeruginosa clinical isolate 24 assessed as inhibition of biofilm formation at MIC incubated for 24 hrs by crystal violet staining based microtiter plate method; format: functional, organism-based
# Outline: (§1)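 Washed overnight cultures in BM2 medium at 1 × 10^6 CFU/mL with 2-fold serial peptide dilutions in a U-bottom 96-well plate. Incubated 24 h at 37 °C without agitation. Unattached cells washed off, then 0.1% crystal violet stain read at 590 nm. No-bacteria blanks. Biomass expressed as % of untreated biofilm. At least three biological repeats.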
# Pseudomonas aeruginosa [2] = experiment: Antibiofilm activity against Pseudomonas aeruginosa clinical isolate 25 assessed as inhibition of biofilm formation at MIC incubated for 24 hrs by crystal violet staining based microtiter plate method; format: functional, organism-based; outline: as §1
# Pseudomonas aeruginosa [3] = experiment: Antibiofilm activity against Pseudomonas aeruginosa clinical isolate 46 assessed as inhibition of biofilm formation at MIC incubated for 24 hrs by crystal violet staining based microtiter plate method; format: functional, organism-based; outline: as §1
# Pseudomonas aeruginosa [4] = experiment: Antibiofilm activity against Pseudomonas aeruginosa clinical isolate 99 assessed as inhibition of biofilm formation at MIC incubated for 24 hrs by crystal violet staining based microtiter plate method; format: functional, organism-based; outline: as §1
# Pseudomonas aeruginosa [5] = experiment: Antibiofilm activity against Pseudomonas aeruginosa clinical isolate 995 assessed as inhibition of biofilm formation at MIC incubated for 24 hrs by crystal violet staining based microtiter plate method; format: functional, organism-based; outline: as §1
# Pseudomonas aeruginosa [6] = experiment: Antibiofilm activity against Pseudomonas aeruginosa clinical isolate 25 assessed as inhibition of biofilm formation at 1.56 uM incubated for 24 hrs by crystal violet staining based microtiter plate method; format: functional, organism-based; outline: as §1
# Pseudomonas aeruginosa [7] = experiment: Antibiofilm activity against Pseudomonas aeruginosa clinical isolate 40 assessed as inhibition of biofilm formation at 1.56 uM incubated for 24 hrs by crystal violet staining based microtiter plate method; format: functional, organism-based; outline: as §1
# Pseudomonas aeruginosa [8] = experiment: Antibiofilm activity against Pseudomonas aeruginosa clinical isolate 59 assessed as inhibition of biofilm formation at 1.56 uM incubated for 24 hrs by crystal violet staining based microtiter plate method; format: functional, organism-based; outline: as §1
# Pseudomonas aeruginosa [9] = experiment: Antibiofilm activity against Pseudomonas aeruginosa clinical isolate 238 assessed as inhibition of biofilm formation at 1.56 uM incubated for 24 hrs by crystal violet staining based microtiter plate method; format: functional, organism-based; outline: as §1
# Pseudomonas aeruginosa [10] = experiment: Antibiofilm activity against Pseudomonas aeruginosa clinical isolate 629 assessed as inhibition of biofilm formation at 1.56 uM incubated for 24 hrs by crystal violet staining based microtiter plate method; format: functional, organism-based; outline: as §1
# Pseudomonas aeruginosa [11] = experiment: Antibiofilm activity against Pseudomonas aeruginosa PAO1 assessed as inhibition of biofilm formation at 1.56 uM incubated for 24 hrs by crystal violet staining based microtiter plate method; format: functional, organism-based
# Pseudomonas aeruginosa [12] = experiment: Antibiofilm activity against Pseudomonas aeruginosa assessed as inhibition of biofilm formation at 0.5 times of MIC incubated for 24 hrs by crystal violet staining based microtiter plate method; format: functional, organism-based; outline: as §1
# Pseudomonas aeruginosa [13] = experiment: Antibiofilm activity against Pseudomonas aeruginosa clinical isolate 46 in artificial sputum medium at 100 uM incubated for 24 hrs by resazurin staining based microtiter plate method; format: functional, organism-based
# Outline: (§2)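 Washed overnight culture set to OD ~0.05 in BM2, diluted 1:100 into artificial sputum medium (pH 6.9) in 24-well plates. Grown 3 days aerobically at 37 °C with agitation. Peptides (12.5–100 μM) added for 24 h with agitation. Biofilm disrupted by cellulase for 1 h at 37 °C. Resazurin 0.02% for 1–2 h, fluorescence ex 530/em 590 nm; viability as % of untreated wells.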
# Pseudomonas aeruginosa [14] = experiment: Antibiofilm activity against Pseudomonas aeruginosa clinical isolate 46 in artificial sputum medium at 50 uM incubated for 24 hrs by resazurin staining based microtiter plate method; format: functional, organism-based; outline: as §2
# Pseudomonas aeruginosa [15] = experiment: Antibiofilm activity against Pseudomonas aeruginosa PAO1 in artificial sputum medium at 50 uM incubated for 24 hrs by resazurin staining based microtiter plate method; format: functional, organism-based; outline: as §2
# Pseudomonas aeruginosa [16] = experiment: Antibiofilm activity against Pseudomonas aeruginosa PAO1 in artificial sputum medium at 25 uM incubated for 24 hrs by resazurin staining based microtiter plate method relative to control; format: functional; outline: as §2
# Pseudomonas aeruginosa [17] = experiment: Induction of biofilm degradation of Pseudomonas aeruginosa clinical isolate 82 derived from cystic fibrosis patient sputum at 1.56 to 50 uM by crystal violet based staining analysis; format: functional; settings: dose 1.56-50 µM
# Outline: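 Biofilm grown from 1 × 10^6 CFU/mL in pooled CF patient sputum diluted 10-fold with BM2, static, 37 °C, 24 h. Unattached cells rinsed off, then serial peptide dilutions (1.56–50 μM) applied for 1 h. Washed and stained with 0.1% crystal violet, read at 590 nm. Reported as % of untreated biomass, with no-bacteria blanks.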
# Pseudomonas aeruginosa [18] = experiment: Drug resistance in Pseudomonas aeruginosa clinical isolate 24 in BM2 medium assessed as fold change in MIC
# [19] = system: Pseudomonas aeruginosa PAO1; experiment: Induction of biofilm degradation of Pseudomonas aeruginosa PAO1 in cystic fibrosis patient sputum at 10 uM incubated for 48 hr by resazurin staining based confocal microscopy analysis
# Pseudomonas aeruginosa [20] = experiment: Induction of biofilm degradation of Pseudomonas aeruginosa clinical isolate 59 at 50 uM incubated for 1 hr by crystal violet staining analysis relative to control; format: functional
# Outline: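 Inoculum of 1 × 10^6 CFU/mL was grown 24 h at 37 °C without agitation to form biofilm. Wells were rinsed of unattached bacteria and exposed for 1 h to serial peptide dilutions (1.56–50 μM). They were then washed, stained with 0.1% crystal violet, and read at 590 nm with no-bacteria blanks. Biomass is given as % of untreated biofilm.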
# Pseudomonas aeruginosa [21] = experiment: Induction of biofilm degradation of Pseudomonas aeruginosa clinical isolate 25 at sub MIC concentration incubated for 1 hr by crystal violet staining analysis; format: functional
# Outline: (§3)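 Bacteria at 1 × 10^6 CFU/mL in BM2 grown static at 37 °C for 24 h to form biofilm. Wells rinsed of unattached cells, then exposed for 1 h to serial peptide dilutions (1.56–50 μM). Washed, stained with 0.1% crystal violet, A590 read. Biomass given as % of untreated biofilm; no-bacteria wells as blanks. At least three biological repeats.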
# Pseudomonas aeruginosa [22] = experiment: Induction of biofilm degradation of Pseudomonas aeruginosa clinical isolate 251 at sub MIC concentration incubated for 1 hr by crystal violet staining analysis; format: functional; outline: as §3
# Pseudomonas aeruginosa [23] = experiment: Induction of biofilm degradation of Pseudomonas aeruginosa clinical isolate 629 at sub MIC concentration incubated for 1 hr by crystal violet staining analysis; format: functional; outline: as §3
# Pseudomonas aeruginosa [24] = experiment: Induction of biofilm degradation of Pseudomonas aeruginosa clinical isolate PAO1 at sub MIC concentration incubated for 1 hr by crystal violet staining analysis; format: functional; outline: as §3
# Pseudomonas aeruginosa [25] = experiment: Antibiofilm activity against Pseudomonas aeruginosa clinical isolate 24 in basal medium 2 at 12.5 to 100 uM incubated for 24 hrs by resazurin staining based microtiter plate method; format: functional, organism-based; settings: dose 12.5-100 µM
# Pseudomonas aeruginosa [26] = experiment: Antibiofilm activity against Pseudomonas aeruginosa clinical isolate 46 in basal medium 2 at 12.5 to 100 uM incubated for 24 hrs by resazurin staining based microtiter plate method; format: functional, organism-based; settings: dose 12.5-100 µM
# Pseudomonas aeruginosa [27] = experiment: Antibiofilm activity against Pseudomonas aeruginosa clinical isolate 82 in basal medium 2 at 12.5 to 100 uM incubated for 24 hrs by resazurin staining based microtiter plate method; format: functional, organism-based; settings: dose 12.5-100 µM
Compound,inhibition (Pseudomonas aeruginosa [1]),inhibition (Pseudomonas aeruginosa [2]),inhibition (Pseudomonas aeruginosa [3]),inhibition (Pseudomonas aeruginosa [4]),inhibition (Pseudomonas aeruginosa [5]),fold change (FC) (Pseudomonas aeruginosa [18]),Activity [19],Activity (Pseudomonas aeruginosa [20]) [%],Activity (Pseudomonas aeruginosa [25]),Activity (Pseudomonas aeruginosa [26]),Activity (Pseudomonas aeruginosa [27]),also measured
CC(C)C[C@H](NC(=O)[C@H](CC(C)C)NC(=O)[C@H](CCCCN)NC(=O)[C@H](CC(C)C)NC(=O)[C@H](CC(C)C)NC(=O)[C@H](CCCCN)NC(=O)[C@H](CCCCN)NC(=O)[C@H](CC(C)C)NC(=O)[C@H](CC(C)C)NC(=O)[C@H](CCCCN)NC(=O)[C@H](CCCCN)NC(=O)[C@H](CC(C)C)NC(=O)[C@H](CC(C)C)NC(=O)[C@H](CCCCN)NC(=O)[C@@H](N)CC(C)C)C(N)=O,Active,Active,Active,Active,Active,<20,Active,,,,,inhibition (Pseudomonas aeruginosa [6]): Active; inhibition (Pseudomonas aeruginosa [7]): Active; inhibition (Pseudomonas aeruginosa [8]): Active; inhibition (Pseudomonas aeruginosa [9]): Active; inhibition (Pseudomonas aeruginosa [10]): Active; inhibition (Pseudomonas aeruginosa [11]): Active; inhibition (Pseudomonas aeruginosa [12]): Active; Activity (Pseudomonas aeruginosa [13]): Active; Activity (Pseudomonas aeruginosa [14]): Active; Activity (Pseudomonas aeruginosa [15]): Active; Activity (Pseudomonas aeruginosa [16]): 66.7%; Activity (Pseudomonas aeruginosa [17]): Active
CC(C)C[C@H](NC(=O)[C@H](CC(C)C)NC(=O)[C@H](CC(C)C)NC(=O)[C@H](CC(C)C)NC(=O)[C@H](CC(C)C)NC(=O)[C@H](CC(C)C)NC(=O)[C@H](CC(C)C)NC(=O)[C@H](CC(C)C)NC(=O)[C@H](CC(C)C)NC(=O)[C@H](CCCCN)NC(=O)[C@H](CCCCN)NC(=O)[C@@H](N)CCCCN)C(=O)N[C@@H](CCCCN)C(=O)N[C@@H](CCCCN)C(=O)N[C@@H](CCCCN)C(N)=O,,,,,,,Active,40,Active,Active,Active,Activity (Pseudomonas aeruginosa [21]): Active; Activity (Pseudomonas aeruginosa [22]): Active; Activity (Pseudomonas aeruginosa [23]): Active; Activity (Pseudomonas aeruginosa [24]): Active
CC[C@H](C)[C@H](NC(=O)[C@H](CCCCN)NC(=O)[C@H](CCC(=O)O)NC(=O)[C@H](CCCCN)NC(=O)[C@H](CO)NC(=O)[C@H](CCCCN)NC(=O)[C@H](CCCNC(=N)N)NC(=O)[C@H](Cc1ccccc1)NC(=O)[C@H](Cc1ccccc1)NC(=O)[C@H](CC(=O)O)NC(=O)CNC(=O)[C@H](CC(C)C)NC(=O)[C@@H](N)CC(C)C)C(=O)NCC(=O)N[C@@H](CCCCN)C(=O)N[C@@H](CCC(=O)O)C(=O)N[C@@H](Cc1ccccc1)C(=O)N[C@@H](CCCCN)C(=O)N[C@@H](CCCNC(=N)N)C(=O)N[C@H](C(=O)N[C@H](C(=O)N[C@@H](CCC(N)=O)C(=O)N[C@@H](CCCNC(=N)N)C(=O)N[C@H](C(=O)N[C@@H](CCCCN)C(=O)N[C@@H](CC(=O)O)C(=O)N[C@@H](Cc1ccccc1)C(=O)N[C@@H](CC(C)C)C(=O)N[C@@H](CCCNC(=N)N)C(=O)N[C@@H](CC(N)=O)C(=O)N[C@@H](CC(C)C)C(=O)N[C@H](C(=O)N1CCC[C@H]1C(=O)N[C@@H](CCCNC(=N)N)C(=O)N[C@H](C(=O)N[C@@H](CCC(=O)O)C(=O)N[C@@H](CO)C(N)=O)[C@@H](C)O)C(C)C)[C@@H](C)CC)C(C)C)[C@@H](C)CC,Active,Active,Active,Active,Active,<20,,40,Active,Active,Active,
